Sampled rows, rich in hits. Any-hit rate of the full collection: about 12%.
Dynein cargo inh: blocks dynein driven cargo transport along microtubules | 3617.4 mouse cells, GR-EGFP nuclear translocation imaging; test concentration mostly 20 µM; stimulated with dexamethasone, 1 µM; hits give low values | z-score, hits read low | 220,000 compounds, 0.47% hits;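 active means plate z-score of nuclear minus cytoplasmic receptor signal below a set negative limit, without overly bright fluorescence or cell loss, cut at about -3.5 in these data, passing the limit was not always enough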;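 further: z-score of nuclear minus cytoplasmic ring GR-EGFP intensity difference per well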
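Medium: Induction medium lacking tetracycline, stripped serum | Probe or stimulus: 1.0 µM final dexamethasone stimulus | Schedule: 48 h induction, then 1 h compound, then 30 min agonist, 37 °C | Signal: Automated 10x imaging of fixed Hoechst-stained cells | Evaluation: Per-cell GR-EGFP intensity, nucleus versus surrounding cytoplasmic ring, well-averaged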
CHOP inhibitor: CHOP inhibition in unfolded protein response. CHO-K1 CHOP-promoter luciferase, tunicamycin-induced, 15-18 h. inhibition, % at 10 µM. 220,000 compounds, 3.8% hits. AID 2732;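 active means compounds that reduced the stress-induced luciferase reporter signal by more than about 70% of percent inhibition, limit read from the data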;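 further: 0% = tunicamycin plus vehicle and 100% = wells without tunicamycin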
MT stabilize HCS: microtubule stabilization, imaging screen | 200,000 compounds, 0.83% hits | % tubulin-high responders, % at 10 µM | AID 2205 | HeLa tubulin immunostaining HCS, 24 h; share of cells brighter than vehicle mean+2SD;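 active means plate Z-score above 3 for both tubulin-high and condensed-nucleus cell shares, with cell loss under 80%, at 10 µM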;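 further: anti alpha tubulin signal scored within the nucleus-defined area of each cell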
b-catenin transl: alters nuclear translocation of beta-catenin in HeLa cells. nuclear translocation activity, % at 5 µM. 190,000 compounds, 0.3% hits. immunofluorescence imaging. AID 1665;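 active means nuclear translocation activity above 50% at 5 µM, with a well cell count of 50 or more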;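 further: per-cell ratio of nuclear to cytoplasmic median beta-catenin stain intensity; plate controls were DMSO negative control for no effect and GSK-3 inhibitor IX positive control for full effect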
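System: Human HeLa cells, endogenous beta-catenin | Compound dosing: 5 µM primary, 0.02–20 µM confirmation | Timing: 24 h compound exposure at 37°C, 5% CO2 | Measured by: Fluorescence imaging of beta-catenin antibody stain plus DAPI | Read-out basis: % activation of per-cell nuclear versus cytoplasmic median beta-catenin signal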
Lmaj promast: Leishmania major promastigote growth inhibition | Leishmania major promastigotes, resazurin fluorescence viability | 200,000 compounds, 9% hits | inhibition, % at 10 µM | AID 1063; in the data active means inhibition above about 50%;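 further: promastigotes grown with compound for 44 hours at 28 °C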
Autophagy HCS: autophagy modulation, high-content screen. AID 463193. 190,000 compounds, 0.98% hits. MEF GFP-LC3 puncta imaging; test concentration mostly 10 µM. calls only at 10 µM (by protocol);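 active means percentage of spot-positive cells more than 3 SD above its plate mean, without a fluorescence outlier flag or 80% toxicity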;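 further: spot-positive cell cutoff set from DMSO-treated cells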
The depositor's hits bear a star; i = inactive; ? = inconclusive; · = no result given; + = active, no number.

SMILES	Dynein cargo inh	CHOP inhibitor	MT stabilize HCS	b-catenin transl	Lmaj promast	Autophagy HCS
CCC(=O)NC(c1cccs1)c1cc(Cl)c2cccnc2c1O (centres undefined)	-0.0915	24.2	2.5	1.8	98.2*	+
Cc1ccsc1/C=N/NC(=O)C1C(=O)NCC1c1ccccc1 (centres undefined)	-0.214	16.1	·	-1.7	·	·
Cc1ccc(-n2nc(CN3CCOCC3)c(-c3ccccc3)c2N)c(C)c1	-0.686	6.6	4.8	2.6	-0.9	i
O=C(O)C(c1ccccc1)N1CCCC1 (centres undefined)	-0.512	2.8	2.4	-5.0	-4.6	i
CCc1nnc(NC(=O)CSc2nnc(CSc3nc(C)cc(C)n3)o2)s1	0.373	·	2.7	0.3	-8.4	i
CCc1ccc(NC(=O)C(C)OC(=O)c2ccc(NS(=O)(=O)c3ccc(C)c([N+](=O)[O-])c3)cc2)cc1 (centres undefined)	-0.83	43.0	3.9	-0.2	64.4*	i
CCCCCCCCCCCCCCCCn1cc[n+](CC(C)=O)c1	0.448	11.8	58.3	25.2	100.3*	i
O=C(CC1SC(=O)N(Cc2ccccc2)C1=O)Nc1nccs1 (centres undefined)	-0.602	87.3*	7.5	-1.7	-8.9	i
CCOC(=O)c1cc(CC)sc1NC(=O)C(c1ccccc1)c1ccccc1	-0.197	24.3	2.4	-4.4	1.7	i
CCc1noc(C)c1C(=O)N1CCCC(C(=O)c2cc(F)ccc2OC)C1 (centres undefined)	-1.14	1.1	2.8	-4.3	-2.7	i
Cc1ccc(Nc2cc(C)nc(NCc3ccccc3)n2)cc1	-0.0533	60.5	30.1*	-0.5	100.4*	i
COCCOC(=O)c1[nH]c2c(c1C)C(=O)CC(c1ccccc1)C2 (centres undefined)	0.288	-11.6	25.1*	95.2*	6.7	+
c1ccc(CN2CCC(=NNc3nc4ccccc4[nH]3)CC2)cc1	-1.46	0.4	1.8	-2.1	9.7	i
CCOC(=O)c1c(NC(=O)CSc2nnc(-c3cccnc3)n2Cc2ccco2)sc(C)c1C	-0.899	54.3	5.4	-3.3	52.8*	i
COc1ccc(/C=N/N=C2/SCC(=O)N2Cc2ccccc2)cc1	0.0915	47.1	·	0.2	·	·
Cc1cccc(OCC(O)CN2C(C)(C)CC(O)CC2(C)C)c1 (centres undefined)	-0.708	15.4	3.6	-1.1	-3.3	+
Cc1ccc(C(C)C)cc1OCCOCCN1CCCC1	3.14	-8.1	1.9	·	99.8*	i
CN(C)c1ccc(/C=C2\C(=O)N(c3ccc([N+](=O)[O-])cc3)N=C2N2CCOCC2)cc1	-0.233	·	4.1	·	79.9*	i
CCOc1cccc(OCCOCCN2CCCC2)c1	-0.292	38.9	3.5	-0.2	-6.1	i
COc1ccc(CCN2C(=O)CS/C2=N/NC(=O)c2ccccc2F)cc1OC	0.418	-11.5	5.1	-0.2	-2.9	i
CC(C)NCC(O)Cn1c2c(c3ccccc31)CCc1c-2cnn1-c1ccccc1 (centres undefined)	0.816	54.0	49.7	-3.0	100.5*	?
Cc1nc([N+](=O)[O-])c(C(=O)OCc2ccccc2Br)n1C	-1.45	26.4	3.8	0.4	5.6	i
Cc1cc(C)nc(NC(=O)C2c3ccccc3Oc3ccccc32)n1	-0.431	2.5	0.4	0.2	-3.3	i
CCOc1ccc2nc(SCC(=O)Nc3ccc4c(c3)OCCO4)[nH]c2c1	0.811	51.1	4.7	-3.3	96.8*	i
COCCn1c(SCC(=O)Nc2cccc(C)c2)nnc1C(C)C	1.27	48.2	5.6	-3.9	91.3*	i
COc1ccc(Oc2ccccc2/C=N/O)cc1	-0.0331	44.3	2.4	-1.9	-1.3	i
O=C(O)CCn1c(C2CCCCC2)nc2ccccc21	-0.997	3.2	5.1	-3.8	-8.2	i
CCC(CC)C(=O)Nc1cccc(C(=O)Nc2ccc(S(=O)(=O)Nc3ccc(C)cc3)cc2)c1	-0.171	6.2	6.8	-0.5	67.2*	i

Assay outcomes: PubChem BioAssay, several laboratories
